Assay results as given in ChEMBL document CHEMBL1134638, “Synthetic 2-aroylindole derivatives as a new class of potent tubulin-inhibitory, antimitotic agents” (J Med Chem, 2001).
≈ marks a conversion by molar mass, not a printed value. Where “and” joins values, the source holds several entries; their conditions need not be identical. Equal values may be shown once.

Columns and labels:
Mus musculus [1] = assay: Growth delay until tumor doubling in days against MEXF 989 cells for a dose of 100 [mg/kg], schedule of d1-5,8-12 in mice by oral administration.; type: functional
Outline: (§1)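 NMRI outbred nude mice aged 6–8 weeks, sex matched to the donor patient. About 25 mg tumor fragments (MEXF 989 or RXF 944L) implanted s.c. in both flanks. Once tumors reached 100–200 mm3, animals were randomized (6–12 tumors/group). Dosing 100 or 200 mg/kg/day orally on days 1–5 and 8–12, in 10% DMSO/PBS with 0.05% Tween 80. Calipers twice weekly. Outputs: T/C from median tumor weights, growth delay to 200% volume, and body weight change.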

Mus musculus [2] = assay: Drug relative deaths against RXF 944LX cells for a dose of 200 [mg/kg], schedule of d1-5,8-12 by peroral administration in mice; type: functional
Outline: (§2)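 Outbred NMRI nude mice, 6-8 weeks old, sex matched to donor patient. s.c. fragments (~25 mg) implanted in both flanks. Randomised at 100-200 mm3, 6-12 tumors per group. Compound in DMSO diluted with PBS/0.05% Tween 80 to 10% final DMSO, given orally daily on days 1-5 and 8-12. Toxic deaths and body weight change recorded.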

Mus musculus [3] = assay: Medium maximum body weight change in percentage against RXF 944LX cells for a dose of 200 [mg/kg], schedule of d1-5,8-12 by peroral administration in mice; type: functional; outline: as §1
U373 MG [4] = assay: Cell cycle arrest activity against U373 astrocytoma cells.; conditions: Homo sapiens
HeLa = assay: In vitro inhibitory activity against HeLa/KB cells using XTT proliferation assay.; type: functional, cell-based; conditions: Homo sapiens
Outline: (§3)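 XTT proliferation assay measuring cellular metabolic activity after 48 h incubation with compound. Compounds dissolved in DMSO at 1 mg/mL stock. IC50 or estimates obtained by nonlinear regression. Each experiment at least in duplicate.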

Mus musculus [5] = assay: Drug relative deaths against RXF 944LX cells for a dose of 100 [mg/kg], schedule of d1-5,8-12 by oral administration in mice; type: functional; outline: as §2
Mus musculus [6] = assay: Medium maximum body weight change in percentage against MEXF 989 cells for a dose of 100 [mg/kg], schedule of d1-5,8-12 by oral administration in mice; type: functional; outline: as §1
Mus musculus [7] = assay: Optimum tumor weight of treated / control animals in % (deviation) for a dose of 100 [mg/kg], schedule of d1-5,8-12 by oral administration in mice; type: functional; outline: as §1
Mus musculus [8] = assay: Medium maximum body weight change in percentage against MEXF 989 cells for a dose of 200 [mg/kg], schedule of d1-5,8-12 by peroral administration in mice; type: functional; outline: as §1
Tumor Cell line = assay: Mean cytotoxicity against a panel of human tumor cell lines; type: functional
Outline: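 Modified propidium iodide assay quantifying dead cells by DNA/RNA staining, run on a human tumor cell panel (breast, colon, stomach, lung, melanoma, ovary, renal, soft tissue lines). Growth inhibition expressed as % T/C; IC70 per line from concentration-viability plots. Mean IC70 is the geometric mean across lines; unreached values set to the lowest or highest concentration tested.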

Mus musculus [9] = assay: Medium maximum body weight change in percentage against RXF 944LX cells for a dose of 100 [mg/kg], schedule of d1-5,8-12 by oral administration in mice; type: functional; outline: as §1
Mus musculus [10] = assay: Growth delay until tumor doubling in days against RXF 944LX cells for a dose of 100 [mg/kg], schedule of d1-5,8-12 by oral administration in mice; type: functional; outline: as §1
SK-OV-3 = assay: In vitro inhibitory activity against SK-OV-3 cells using XTT proliferation assay.; type: functional, cell-based; conditions: Homo sapiens; outline: as §3
U373 MG [11] = assay: Cytotoxicity against U373 astrocytoma cells.; type: functional, cell-based, U-373MG ATCC; conditions: Homo sapiens; outline: as §3
Mus musculus [12] = assay: Growth delay until tumor doubling in days against MEXF 989 cells for a dose of 200 [mg/kg], schedule of d1-5,8-12 by peroral administration in mice; type: functional; outline: as §1
Mus musculus [13] = assay: Drug relative deaths against MEXF 989 cells for a dose of 200 [mg/kg], schedule of d1-5,8-12 by peroral administration in mice; type: functional; outline: as §2
Mus musculus [14] = assay: Drug relative deaths against MEXF 989 cells for a dose of 100 [mg/kg], schedule of d1-5,8-12 by oral administration in mice; type: functional; outline: as §2

SMILES: COc1ccc2[nH]c(C(=O)c3ccccc3)cc2c1
- GD200 (Mus musculus [1]): 4.8 days
- Activity (Mus musculus [2]): 0%
- BWC (Mus musculus [3]): 1%
- IC50 (U373 MG [4]): 62.7 nM
- IC50 (HeLa): 68 nM
- Activity (Mus musculus [5]): 0%
- BWC (Mus musculus [6]): 11%
- T/C (d) (Mus musculus [7]): 34% and 100%
- BWC (Mus musculus [8]): 3%
- IC70 (Tumor Cell line): 0.22 µg/mL (≈ 0.875 µM)
- BWC (Mus musculus [9]): 11%
- GD200 (Mus musculus [10]): -0.4 days
- IC50 (SK-OV-3): 680 nM
- IC50 (U373 MG [11]): 74 nM
- GD200 (Mus musculus [12]): 12.9 days
- Activity (Mus musculus [13]): 0%
- Activity (Mus musculus [14]): 0%
